# Test results from ChEMBL document CHEMBL3120154, “2-[N-Alkyl(R-phenyl)-aminomethyl]-3-phenyl-7-trifluoromethylquinoxalines as anticancer agents inhibitors of folate enzymes” (Eur J Med Chem, 2014).
# Columns and labels:
# Type in all cases: functional
# SK-MEL-28 [1] = test: Cytotoxicity against human SK-MEL-28 cells at 10^-6 M after 48 hrs by SRB assay; settings: SK-MEL-28, 48 h, read-out: GI
# In short: (§1)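 Second-stage screen in the 60-cell-line human tumor panel at NCI, over a 5-log range (100, 10, 1, 0.1, 0.01 micromolar). Cells were exposed to drug for 48 h and growth was estimated with a sulforhodamine B protein stain. The value is percent growth inhibition at each concentration.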
# M14 = test: Cytotoxicity against human M14 cells at 10^-6 M after 48 hrs by SRB assay; settings: M14, 48 h, read-out: GI
# In short: (§2)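 Run in the NCI 60-cell-line screen after a three-line prescreen. Cells got a 48 h drug exposure; viability/growth was estimated with the sulforhodamine B protein assay. Growth inhibition (I%) was recorded at 100, 10, 1, 0.1 and 0.01 micromolar. Percent growth is relative to untreated control cells, and negative values indicate cell kill.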
# LOX IMVI = test: Cytotoxicity against human LOXIMVI cells at 10^-6 M after 48 hrs by SRB assay; settings: read-out: GI; in short: as §2
# SF-268 [2] = test: Cytotoxicity against human SF268 cells at 10^-6 M after 48 hrs by SRB assay; settings: SF-268, 48 h, read-out: GI; in short: as §1
# HT-29 = test: Cytotoxicity against human HT-29 cells at 10^-6 M after 48 hrs by SRB assay; settings: HT-29, 48 h, read-out: GI
# In short: (§3)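 Run by NCI on its 60-line human tumor cell panel, after a three-cell-line prescreen. Cells were exposed to drug for 48 h over a 5-log range: 100, 10, 1, 0.1 and 0.01 micromolar. Growth was estimated by sulforhodamine B (SRB) protein staining. Percent growth inhibition (I%) was recorded at each concentration relative to untreated control cells.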
# HCT-15 = test: Cytotoxicity against human HCT15 cells at 10^-6 M after 48 hrs by SRB assay; settings: HCT-15, 48 h, read-out: GI; in short: as §3
# [3] = Cytotoxicity against human Hs578T cells at 10^-6 M after 48 hrs by SRB assay; settings: Hs-578T, read-out: GI; in short: as §3
# PC-3 = test: Cytotoxicity against human PC3 cells at 10^-6 M after 48 hrs by SRB assay; settings: PC-3, 48 h, read-out: GI; in short: as §1
# TK-10 = test: Cytotoxicity against human TK10 cells at 10^-6 M after 48 hrs by SRB assay; settings: TK-10, 48 h, read-out: GI
# OVCAR-8 [4] = test: Cytotoxicity against human OVCAR8 cells at 10^-6 M after 48 hrs by SRB assay; settings: OVCAR-8, 48 h, read-out: GI; in short: as §1
# [5] = Cytotoxicity against human OVCAR4 cells at 10^-6 M after 48 hrs by SRB assay; settings: OVCAR-4, 48 h, read-out: GI; in short: as §1
# [6] = Cytotoxicity against human OVCAR5 cells at 10^-6 M after 48 hrs by SRB assay; settings: OVCAR-5, 48 h, read-out: GI; in short: as §1
# OVCAR-3 = test: Cytotoxicity against human OVCAR3 cells at 10^-6 M after 48 hrs by SRB assay; settings: OVCAR-3, 48 h, read-out: GI; in short: as §2
# UACC-62 = test: Cytotoxicity against human UACC62 cells at 10^-6 M after 48 hrs by SRB assay; settings: UACC-62, 48 h, read-out: GI
# SK-MEL-2 = test: Cytotoxicity against human SK-MEL-2 cells at 10^-6 M after 48 hrs by SRB assay; settings: SK-MEL-2, 48 h, read-out: GI; in short: as §1
# NCI-H522 = test: Cytotoxicity against human NCI-H522 cells at 10^-6 M after 48 hrs by SRB assay; settings: NCI-H522, 48 h, read-out: GI; in short: as §2
# COLO 205 = test: Cytotoxicity against human COLO205 cells at 10^-6 M after 48 hrs by SRB assay; settings: COLO 205, 48 h, read-out: GI; in short: as §3
# NCI-H322M = test: Cytotoxicity against human NCI-H322M cells at 10^-6 M after 48 hrs by SRB assay; settings: read-out: GI; in short: as §2
# NCI-H226 = test: Cytotoxicity against human NCI-H226 cells at 10^-6 M after 48 hrs by SRB assay; settings: NCI-H226, 48 h, read-out: GI; in short: as §2
# HOP-62 [7] = test: Cytotoxicity against human HOP62 cells at 10^-6 M after 48 hrs by SRB assay; settings: HOP-62, 48 h, read-out: GI; in short: as §3
# MOLT-4 = test: Cytotoxicity against human MOLT4 cells at 10^-6 M after 48 hrs by SRB assay; settings: MOLT-4, 48 h, read-out: GI; in short: as §2
# BT-549 = test: Cytotoxicity against human BT549 cells at 10^-5 M after 48 hrs by SRB assay; settings: BT-549, 48 h, read-out: GI; in short: as §3
# T47D = test: Cytotoxicity against human T47D cells at 10^-5 M after 48 hrs by SRB assay; settings: read-out: GI
# MDA-MB-435 = test: Cytotoxicity against human MDA-MB-435 cells at 10^-5 M after 48 hrs by SRB assay; settings: MDA-MB-435, 48 h, read-out: GI; in short: as §2
# MCF7 = test: Cytotoxicity against human MCF7 cells at 10^-5 M after 48 hrs by SRB assay; settings: MCF7, 48 h, read-out: GI; in short: as §2
# DU-145 = test: Cytotoxicity against human DU145 cells at 10^-5 M after 48 hrs by SRB assay; settings: DU-145, 48 h, read-out: GI; in short: as §3
# RXF 393 = test: Cytotoxicity against human RXF393 cells at 10^-5 M after 48 hrs by SRB assay; settings: RXF 393, 48 h, read-out: GI; in short: as §1
# CAKI-1 = test: Cytotoxicity against human Caki1 cells at 10^-5 M after 48 hrs by SRB assay; settings: CAKI-1, 48 h, read-out: GI; in short: as §3
# ACHN = test: Cytotoxicity against human ACHN cells at 10^-5 M after 48 hrs by SRB assay; settings: read-out: GI; in short: as §3
# OVCAR-8 [8] = test: Cytotoxicity against human OVCAR8 cells at 10^-5 M after 48 hrs by SRB assay; settings: OVCAR-8, 48 h, read-out: GI; in short: as §1
# [9] = Cytotoxicity against human OVCAR5 cells at 10^-5 M after 48 hrs by SRB assay; settings: OVCAR-5, 48 h, read-out: GI; in short: as §1
# SK-MEL-28 [10] = test: Cytotoxicity against human SK-MEL-28 cells at 10^-5 M after 48 hrs by SRB assay; settings: SK-MEL-28, 48 h, read-out: GI; in short: as §1
# SNB-75 = test: Cytotoxicity against human SNB75 cells at 10^-5 M after 48 hrs by SRB assay; settings: SNB-75, 48 h, read-out: GI
# SF-539 = test: Cytotoxicity against human SF539 cells at 10^-5 M after 48 hrs by SRB assay; settings: SF-539, 48 h, read-out: GI; in short: as §1
# SF-268 [11] = test: Cytotoxicity against human SF268 cells at 10^-5 M after 48 hrs by SRB assay; settings: SF-268, 48 h, read-out: GI; in short: as §1
# HOP-62 [12] = test: Cytotoxicity against human HOP62 cells at 10^-5 M after 48 hrs by SRB assay; settings: HOP-62, 48 h, read-out: GI; in short: as §3
# [13] = Cytotoxicity against human EKVX cells at 10^-5 M after 48 hrs by SRB assay; settings: read-out: GI; in short: as §3
# CCRF-CEM = test: Cytotoxicity against human CCRF-CEM cells at 10^-5 M after 48 hrs by SRB assay; settings: read-out: GI; in short: as §3
SMILES,inhibition of growth at 1 µM (SK-MEL-28 [1]),inhibition of growth at 1 µM (M14),inhibition of growth at 1 µM (LOX IMVI),inhibition of growth at 1 µM (SF-268 [2]),inhibition of growth at 1 µM (HT-29),inhibition of growth at 1 µM (HCT-15),inhibition of growth at 1 µM [3],inhibition of growth at 1 µM (PC-3),inhibition of growth at 1 µM (TK-10),inhibition of growth at 1 µM (OVCAR-8 [4]),inhibition of growth at 1 µM [5],inhibition of growth at 1 µM [6],inhibition of growth at 1 µM (OVCAR-3),inhibition of growth at 1 µM (UACC-62),inhibition of growth at 1 µM (SK-MEL-2),inhibition of growth at 1 µM (NCI-H522),inhibition of growth at 1 µM (COLO 205),inhibition of growth at 1 µM (NCI-H322M),inhibition of growth at 1 µM (NCI-H226),inhibition of growth at 1 µM (HOP-62 [7]),further results
C#CCN(Cc1nc2cc(C(F)(F)F)ccc2nc1-c1ccccc1)c1ccc(C)cc1,< 40%,54%,< 40%,< 40%,< 40%,63%,< 40%,< 40%,< 40%,< 40%,< 40%,< 40%,62%,< 40%,41%,49%,108%,< 40%,< 40%,56%,inhibition of growth at 1 µM (MOLT-4): 67%; inhibition of growth at 10 µM (BT-549): < 40%; inhibition of growth at 10 µM (T47D): 78%; inhibition of growth at 10 µM (MDA-MB-435): 147%; inhibition of growth at 10 µM (MCF7): 70%; inhibition of growth at 10 µM (DU-145): < 40%; inhibition of growth at 10 µM (RXF 393): 70%; inhibition of growth at 10 µM (CAKI-1): 82%; inhibition of growth at 10 µM (ACHN): 95%; inhibition of growth at 10 µM (OVCAR-8 [8]): 62%; inhibition of growth at 10 µM [9]: 71%; inhibition of growth at 10 µM (SK-MEL-28 [10]): 71%; inhibition of growth at 10 µM (SNB-75): 118%; inhibition of growth at 10 µM (SF-539): 49%; inhibition of growth at 10 µM (SF-268 [11]): 50%; inhibition of growth at 10 µM (HOP-62 [12]): 71%; inhibition of growth at 10 µM [13]: < 40%; inhibition of growth at 10 µM (CCRF-CEM): < 40%
CCN(Cc1nc2cc(C(F)(F)F)ccc2nc1-c1ccccc1)c1ccc(OC)c(OC)c1,< 40%,< 40%,< 40%,< 40%,< 40%,< 40%,< 40%,13%,< 40%,45%,< 40%,< 40%,25%,< 40%,< 40%,< 40%,< 40%,< 40%,17%,< 40%,inhibition of growth at 1 µM (MOLT-4): < 40%; inhibition of growth at 10 µM (BT-549): 33%; inhibition of growth at 10 µM (T47D): 24%; inhibition of growth at 10 µM (MDA-MB-435): 14%; inhibition of growth at 10 µM (MCF7): 25%; inhibition of growth at 10 µM (DU-145): 26%; inhibition of growth at 10 µM (RXF 393): 102%; inhibition of growth at 10 µM (CAKI-1): 29%; inhibition of growth at 10 µM (ACHN): 25%; inhibition of growth at 10 µM (OVCAR-8 [8]): 72%; inhibition of growth at 10 µM [9]: < 40%; inhibition of growth at 10 µM (SK-MEL-28 [10]): < 40%; inhibition of growth at 10 µM (SNB-75): < 40%; inhibition of growth at 10 µM (SF-539): 18%; inhibition of growth at 10 µM (SF-268 [11]): 15%; inhibition of growth at 10 µM (HOP-62 [12]): 18%; inhibition of growth at 10 µM [13]: 23%; inhibition of growth at 10 µM (CCRF-CEM): 70%
